pIC50: −log10 of the molar value. Activity calls are given as the source filed them. The rule behind the calls is not given here.
What was measured:
HeLa = test: Antiproliferative activity against human HeLa cells after 72 hrs by MTT assay; format: functional, cell-based
In short: (§1)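 Cells grown in vitro with test agent; growth inhibition read by MTT assay; IC50 taken as concentration inhibiting tumor cell proliferation by 50%.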

[1] = Antiproliferative activity against human SW620 cells after 72 hrs by MTT assay; format: functional, cell-based; settings: SW-620, 72 h; in short: as §1
MCF7 [2] = test: Antiproliferative activity against human MCF7 cells after 72 hrs by MTT assay; format: functional, cell-based; settings: MCF7, 72 h; in short: as §1
BJ = test: Antiproliferative activity against human BJ cells after 72 hrs by MTT assay; format: cell-based; in short: as §1
[3] = molecular target: T1, 17-beta-hydroxysteroid dehydrogenase type 1 (Homo sapiens) (UniProt P14061); test: Inhibition of 17beta-HSD1 in human MCF7 cells at IC50 after 24 hrs by ELISA; format: cell-based
T1 sequence (whole entry): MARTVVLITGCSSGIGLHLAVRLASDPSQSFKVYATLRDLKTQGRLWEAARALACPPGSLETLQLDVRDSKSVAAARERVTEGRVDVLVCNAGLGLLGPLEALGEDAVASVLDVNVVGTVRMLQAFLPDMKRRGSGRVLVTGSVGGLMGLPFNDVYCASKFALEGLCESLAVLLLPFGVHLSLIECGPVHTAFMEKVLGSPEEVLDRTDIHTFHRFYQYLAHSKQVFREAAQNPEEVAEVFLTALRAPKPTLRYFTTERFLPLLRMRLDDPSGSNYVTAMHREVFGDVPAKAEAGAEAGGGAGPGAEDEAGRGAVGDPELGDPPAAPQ

MCF7 [4] = test: Induction of apoptosis in human MCF7 cells assessed as late apoptotic cells at IC50 after 24 hrs by annexinV/propidium iodide staining based fluorescence analysis (reference value: 7.5 %); format: functional
MCF7 [5] = test: Induction of apoptosis in human MCF7 cells assessed as early apoptotic cells at IC50 after 48 hrs by annexinV/propidium iodide staining based fluorescence analysis (reference value: 36.1 %); format: functional
MCF7 [6] = test: Downregulation of ASAH1 expression in human MCF7 cells at IC50 after 24 hrs by western blot analysis; format: functional, cell-based
MCF7 [7] = test: Induction of apoptosis in human MCF7 cells assessed as early apoptotic cells at IC50 after 24 hrs by annexinV/propidium iodide staining based fluorescence analysis (reference value: 8.7 %); format: functional
MCF7 [8] = test: Induction of apoptosis in human MCF7 cells assessed as late apoptotic cells at IC50 after 48 hrs by annexinV/propidium iodide staining based fluorescence analysis (reference value: 27.7 %); format: functional
[9] = molecular target: T1, 17-beta-hydroxysteroid dehydrogenase type 1 (Homo sapiens); test: Inhibition of 17beta-HSD1 in human MCF7 cells at 5XIC50 after 24 hrs by ELISA; format: cell-based
MCF7 [10] = test: Induction of apoptosis in human MCF7 cells assessed as necrotic cells at IC50 after 48 hrs by annexinV/propidium iodide staining based fluorescence analysis (reference value: 25.4 %); format: functional
MCF7 [11] = test: Effect on SK1 expression in human MCF7 cells at IC50 after 24 hrs by western blot analysis; format: functional, cell-based
MCF7 [12] = test: Induction of apoptosis in human MCF7 cells assessed as necrotic cells at IC50 after 24 hrs by annexinV/propidium iodide staining based fluorescence analysis (reference value: 9.4 %); format: functional

SMILES: CC(=O)OCC(CCn1cc(C#Cc2ccc(Br)cc2)c(=O)n(C(=O)c2ccccc2)c1=O)COC(C)=O
- pIC50 (HeLa): 4.33
- pIC50 [1]: < 4.00
- pIC50 (MCF7 [2]): 4.54
- pIC50 (BJ): 4.42

SMILES: O=c1[nH]cc(F)c(=O)[nH]1 [FLUOROURACIL]
- pIC50 (HeLa): < 4.00
- pIC50 [1]: 6.10
- pIC50 (MCF7 [2]): 7.05

SMILES: CCCCCC#Cc1cn(CCC(COC(C)=O)COC(C)=O)c(=O)n(C(=O)c2ccccc2)c1=O
- pIC50 (HeLa): 4.27
- pIC50 [1]: 4.39
- pIC50 (MCF7 [2]): 4.21

SMILES: O=c1[nH]c(=O)n(CCC(CO)CO)cc1C#CC1CC1
- pIC50 (HeLa): < 4.00
- pIC50 [1]: < 4.00
- pIC50 (MCF7 [2]): < 4.00

SMILES: O=c1[nH]c(=O)n(CCC(CO)CO)cc1C#CCc1ccccc1
- pIC50 (HeLa): 4.20
- pIC50 [1]: 4.14
- pIC50 (MCF7 [2]): < 4.00
- pIC50 (BJ): < 4.00

SMILES: CC(=O)OCC(CCn1cc(C#CC(C)(C)C)c(=O)n(C(=O)c2ccccc2)c1=O)COC(C)=O
- pIC50 (HeLa): 4.15
- pIC50 [1]: < 4.00
- pIC50 (MCF7 [2]): 4.17
- pIC50 (BJ): 4.43

SMILES: CCCCCC#Cc1cn(CCC(CO)CO)c(=O)[nH]c1=O
- pIC50 (HeLa): 4.12
- pIC50 [1]: < 4.00
- pIC50 (MCF7 [2]): 4.42

SMILES: O=c1[nH]c(=O)n(CCC(CO)CO)cc1C#Cc1cc(F)cc(F)c1
- pIC50 (HeLa): 4.51
- pIC50 [1]: < 4.00
- pIC50 (MCF7 [2]): 4.20
- pIC50 (BJ): < 4.00

SMILES: CC(=O)OCC(CCn1cc(C#CCCCCl)c(=O)n(C(=O)c2ccccc2)c1=O)COC(C)=O
- pIC50 (HeLa): 4.28
- pIC50 [1]: < 4.00
- pIC50 (MCF7 [2]): 4.68

SMILES: O=c1[nH]c(=O)n(CCC(CO)CO)cc1-c1cccs1
- inhibition [3]: Active
- pIC50 (HeLa): 5.11
- pIC50 [1]: < 4.00
- Activity (MCF7 [4]): 33.6%
- Activity (MCF7 [5]): 54.9%
- pIC50 (MCF7 [2]): 5.22
- inhibition (MCF7 [6]): inactive
- Activity (MCF7 [7]): 32.8%
- Activity (MCF7 [8]): 22.9%
- inhibition [9]: Active
- Activity (MCF7 [10]): 13.1%
- Activity (MCF7 [11]): inactive
- Activity (MCF7 [12]): 26.2%

SMILES: CC(=O)OCC(CCn1cc(C#CCc2ccccc2)c(=O)n(C(=O)c2ccccc2)c1=O)COC(C)=O
- pIC50 (HeLa): 4.52
- pIC50 [1]: 4.44
- pIC50 (MCF7 [2]): 4.57

SMILES: CCCCCc1ccc(C#Cc2cn(CCC(COC(C)=O)COC(C)=O)c(=O)n(C(=O)c3ccccc3)c2=O)cc1
- pIC50 (HeLa): 4.10
- pIC50 [1]: < 4.00
- Activity (MCF7 [4]): 28.3%
- Activity (MCF7 [5]): 28.2%
- pIC50 (MCF7 [2]): 7.00
- inhibition (MCF7 [6]): Active
- Activity (MCF7 [7]): 41.7%
- Activity (MCF7 [8]): 24.1%
- pIC50 (BJ): 4.75
- Activity (MCF7 [10]): 37.9%
- Activity (MCF7 [11]): inactive
- Activity (MCF7 [12]): 34.6%

SMILES: CCCCCCCCC#Cc1cn(CCC(COC(C)=O)COC(C)=O)c(=O)n(C(=O)c2ccccc2)c1=O
- pIC50 (HeLa): 4.49
- pIC50 [1]: 4.18
- pIC50 (MCF7 [2]): 4.54
- pIC50 (BJ): < 4.00

SMILES: CC(C)(C)C#Cc1cn(CCC(CO)CO)c(=O)[nH]c1=O
- pIC50 (HeLa): < 4.00
- pIC50 [1]: < 4.00
- pIC50 (MCF7 [2]): 4.02
- pIC50 (BJ): 4.24

SMILES: CC(=O)OCC(CCn1cc(C#Cc2cc(F)cc(F)c2)c(=O)n(C(=O)c2ccccc2)c1=O)COC(C)=O
- pIC50 (HeLa): 4.19
- pIC50 [1]: < 4.00
- pIC50 (MCF7 [2]): 4.54
- pIC50 (BJ): 4.33

SMILES: O=c1[nH]c(=O)n(CCC(CO)CO)cc1C#Cc1ccc(Br)cc1
- pIC50 (HeLa): 4.17
- pIC50 [1]: < 4.00
- pIC50 (MCF7 [2]): 4.34
- pIC50 (BJ): < 4.00

SMILES: CC(=O)OCC(CCn1cc(C#CC2CC2)c(=O)n(C(=O)c2ccccc2)c1=O)COC(C)=O
- pIC50 (HeLa): < 4.00
- pIC50 [1]: < 4.00
- Activity (MCF7 [4]): 36.6%
- Activity (MCF7 [5]): 20.9%
- pIC50 (MCF7 [2]): 7.00
- inhibition (MCF7 [6]): Active
- Activity (MCF7 [7]): 10.9%
- Activity (MCF7 [8]): 24.4%
- pIC50 (BJ): 6.52
- Activity (MCF7 [10]): 31.6%
- Activity (MCF7 [11]): inactive
- Activity (MCF7 [12]): 34.1%

SMILES: CCCCCc1ccc(C#Cc2cn(CCC(CO)CO)c(=O)[nH]c2=O)cc1
- pIC50 (HeLa): 4.32
- pIC50 [1]: < 4.00
- pIC50 (MCF7 [2]): 4.57

SMILES: CCCCCCCCC#Cc1cn(CCC(CO)CO)c(=O)[nH]c1=O
- pIC50 (HeLa): 4.23
- pIC50 [1]: < 4.00
- pIC50 (MCF7 [2]): 4.39

SMILES: O=c1[nH]c(=O)n(CCC(CO)CO)cc1-c1ccco1
- inhibition [3]: inactive
- pIC50 (HeLa): < 4.00
- pIC50 [1]: < 4.00
- Activity (MCF7 [4]): 19.7%
- Activity (MCF7 [5]): 39.3%
- pIC50 (MCF7 [2]): > 8.00
- inhibition (MCF7 [6]): inactive
- Activity (MCF7 [7]): 20.4%
- Activity (MCF7 [8]): 18%
- inhibition [9]: inactive
- pIC50 (BJ): 6.30
- Activity (MCF7 [10]): 28.7%
- Activity (MCF7 [11]): inactive
- Activity (MCF7 [12]): 34%

SMILES: O=c1[nH]c(=O)n(CCC(CO)CO)cc1C#CCCCCl
- pIC50 (HeLa): < 4.00
- pIC50 [1]: < 4.00
- pIC50 (MCF7 [2]): 4.45
